Test results published in ChEMBL document CHEMBL1949561, “Synthesis and triplex-forming ability of oligonucleotides bearing 1-substituted 1H-1,2,3-triazole nucleobases” (Bioorg Med Chem, 2011).

Legend:
Assay type in all cases: nucleic-acid assay
Nucleic Acid [1] = experiment: Binding affinity to 5'-GCTAAAAAGATAGAGAGATCG-3'/5'- CGATCTCTCTATCTTTTTAGC-3' double stranded DNA assessed as melting temperature at 1.5 uM in sodium phosphate buffer at pH 7 by UV spectrophotometric analysis
Summary of the method: (§1)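 UV melting of triplexes between each modified TFO and the 21-bp duplex target, in 7 mM sodium phosphate buffer (pH 7.0), 140 mM KCl and 10 mM MgCl₂. Each oligonucleotide at 1.5 µM final. Absorbance followed at 260 nm from 5 °C to 85 °C, scanned at 0.5 °C/min, to give Tm.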

Nucleic Acid [2] = experiment: Binding affinity to 5'-GCTAAAAAGAGAGAGAGATCG-3'/5'- CGATCTCTCTCTCTTTTTAGC-3' double stranded DNA assessed as melting temperature at 1.5 uM in sodium phosphate buffer at pH 7 by UV spectrophotometric analysis; summary of the method: as §1
Nucleic Acid [3] = experiment: Binding affinity to 5'-GCTAAAAAGAAAGAGAGATCG-3'/5'- CGATCTCTCTTTCTTTTTAGC-3' double stranded DNA assessed as melting temperature at 1.5 uM in sodium phosphate buffer at pH 7 by UV spectrophotometric analysis; summary of the method: as §1
Nucleic Acid [4] = experiment: Binding affinity to5'-GCTAAAAAGACAGAGAGATCG-3'/5'- CGATCTCTCTGTCTTTTTAGC-3' double stranded DNA assessed as melting temperature at 1.5 uM in sodium phosphate buffer at pH 7 by UV spectrophotometric analysis; summary of the method: as §1

Tm (Nucleic Acid [1]) [°C] | Tm (Nucleic Acid [2]) [°C] | Tm (Nucleic Acid [3]) [°C] | Tm (Nucleic Acid [4]) [°C] | SMILES
15 | < 10 | 17 | 25 | Cc1cn([C@H]2C[C@H](OP(=O)(O)OC[C@H]3O[C@@H](n4cc(C)c(=O)[nH]c4=O)C[C@@H]3OP(=O)(O)OC[C@H]3O[C@@H](n4cc(C)c(N)nc4=O)C[C@@H]3OP(=O)(O)OC[C@H]3O[C@@H](n4cc(C)c(=O)[nH]c4=O)C[C@@H]3OP(=O)(O)OC[C@H]3O[C@@H](n4cc(C)c(N)nc4=O)C[C@@H]3OP(=O)(O)OC[C@H]3O[C@@H](n4cc(C)c(=O)[nH]c4=O)C[C@@H]3OP(=O)(O)OC[C@H]3O[C@@H](c4cn(-c5ccccc5O)nn4)C[C@@H]3OP(=O)(O)OC[C@H]3O[C@@H](n4cc(C)c(=O)[nH]c4=O)C[C@@H]3OP(=O)(O)OC[C@H]3O[C@@H](n4cc(C)c(N)nc4=O)C[C@@H]3OP(=O)(O)OC[C@H]3O[C@@H](n4cc(C)c(=O)[nH]c4=O)C[C@@H]3OP(=O)(O)OC[C@H]3O[C@@H](n4cc(C)c(=O)[nH]c4=O)C[C@@H]3OP(=O)(O)OC[C@H]3O[C@@H](n4cc(C)c(=O)[nH]c4=O)C[C@@H]3OP(=O)(O)OC[C@H]3O[C@@H](n4cc(C)c(=O)[nH]c4=O)C[C@@H]3OP(=O)(O)OC[C@H]3O[C@@H](n4cc(C)c(=O)[nH]c4=O)C[C@@H]3O)[C@@H](COP(=O)(O)O[C@H]3C[C@H](n4cc(C)c(=O)[nH]c4=O)O[C@@H]3CO)O2)c(=O)nc1N
11 | < 10 | < 10 | 17 | Cc1cn([C@H]2C[C@H](OP(=O)(O)OC[C@H]3O[C@@H](n4cc(C)c(=O)[nH]c4=O)C[C@@H]3OP(=O)(O)OC[C@H]3O[C@@H](n4cc(C)c(N)nc4=O)C[C@@H]3OP(=O)(O)OC[C@H]3O[C@@H](n4cc(C)c(=O)[nH]c4=O)C[C@@H]3OP(=O)(O)OC[C@H]3O[C@@H](n4cc(C)c(N)nc4=O)C[C@@H]3OP(=O)(O)OC[C@H]3O[C@@H](n4cc(C)c(=O)[nH]c4=O)C[C@@H]3OP(=O)(O)OC[C@H]3O[C@@H](c4cn(C56CC7CC(CC(C7)C5)C6)nn4)C[C@@H]3OP(=O)(O)OC[C@H]3O[C@@H](n4cc(C)c(=O)[nH]c4=O)C[C@@H]3OP(=O)(O)OC[C@H]3O[C@@H](n4cc(C)c(N)nc4=O)C[C@@H]3OP(=O)(O)OC[C@H]3O[C@@H](n4cc(C)c(=O)[nH]c4=O)C[C@@H]3OP(=O)(O)OC[C@H]3O[C@@H](n4cc(C)c(=O)[nH]c4=O)C[C@@H]3OP(=O)(O)OC[C@H]3O[C@@H](n4cc(C)c(=O)[nH]c4=O)C[C@@H]3OP(=O)(O)OC[C@H]3O[C@@H](n4cc(C)c(=O)[nH]c4=O)C[C@@H]3OP(=O)(O)OC[C@H]3O[C@@H](n4cc(C)c(=O)[nH]c4=O)C[C@@H]3O)[C@@H](COP(=O)(O)O[C@H]3C[C@H](n4cc(C)c(=O)[nH]c4=O)O[C@@H]3CO)O2)c(=O)nc1N
12 | < 10 | < 10 | 20 | Cc1cn([C@H]2C[C@H](OP(=O)(O)OC[C@H]3O[C@@H](n4cc(C)c(=O)[nH]c4=O)C[C@@H]3OP(=O)(O)OC[C@H]3O[C@@H](n4cc(C)c(N)nc4=O)C[C@@H]3OP(=O)(O)OC[C@H]3O[C@@H](n4cc(C)c(=O)[nH]c4=O)C[C@@H]3OP(=O)(O)OC[C@H]3O[C@@H](n4cc(C)c(N)nc4=O)C[C@@H]3OP(=O)(O)OC[C@H]3O[C@@H](n4cc(C)c(=O)[nH]c4=O)C[C@@H]3OP(=O)(O)OC[C@H]3O[C@@H](c4cn(C5CCCCC5)nn4)C[C@@H]3OP(=O)(O)OC[C@H]3O[C@@H](n4cc(C)c(=O)[nH]c4=O)C[C@@H]3OP(=O)(O)OC[C@H]3O[C@@H](n4cc(C)c(N)nc4=O)C[C@@H]3OP(=O)(O)OC[C@H]3O[C@@H](n4cc(C)c(=O)[nH]c4=O)C[C@@H]3OP(=O)(O)OC[C@H]3O[C@@H](n4cc(C)c(=O)[nH]c4=O)C[C@@H]3OP(=O)(O)OC[C@H]3O[C@@H](n4cc(C)c(=O)[nH]c4=O)C[C@@H]3OP(=O)(O)OC[C@H]3O[C@@H](n4cc(C)c(=O)[nH]c4=O)C[C@@H]3OP(=O)(O)OC[C@H]3O[C@@H](n4cc(C)c(=O)[nH]c4=O)C[C@@H]3O)[C@@H](COP(=O)(O)O[C@H]3C[C@H](n4cc(C)c(=O)[nH]c4=O)O[C@@H]3CO)O2)c(=O)nc1N
17 | < 10 | 13 | 22 | Cc1cn([C@H]2C[C@H](OP(=O)(O)OC[C@H]3O[C@@H](n4cc(C)c(=O)[nH]c4=O)C[C@@H]3OP(=O)(O)OC[C@H]3O[C@@H](n4cc(C)c(N)nc4=O)C[C@@H]3OP(=O)(O)OC[C@H]3O[C@@H](n4cc(C)c(=O)[nH]c4=O)C[C@@H]3OP(=O)(O)OC[C@H]3O[C@@H](n4cc(C)c(N)nc4=O)C[C@@H]3OP(=O)(O)OC[C@H]3O[C@@H](n4cc(C)c(=O)[nH]c4=O)C[C@@H]3OP(=O)(O)OC[C@H]3O[C@@H](c4cn(-c5cccc(NC(N)=O)c5)nn4)C[C@@H]3OP(=O)(O)OC[C@H]3O[C@@H](n4cc(C)c(=O)[nH]c4=O)C[C@@H]3OP(=O)(O)OC[C@H]3O[C@@H](n4cc(C)c(N)nc4=O)C[C@@H]3OP(=O)(O)OC[C@H]3O[C@@H](n4cc(C)c(=O)[nH]c4=O)C[C@@H]3OP(=O)(O)OC[C@H]3O[C@@H](n4cc(C)c(=O)[nH]c4=O)C[C@@H]3OP(=O)(O)OC[C@H]3O[C@@H](n4cc(C)c(=O)[nH]c4=O)C[C@@H]3OP(=O)(O)OC[C@H]3O[C@@H](n4cc(C)c(=O)[nH]c4=O)C[C@@H]3OP(=O)(O)OC[C@H]3O[C@@H](n4cc(C)c(=O)[nH]c4=O)C[C@@H]3O)[C@@H](COP(=O)(O)O[C@H]3C[C@H](n4cc(C)c(=O)[nH]c4=O)O[C@@H]3CO)O2)c(=O)nc1N
14 | < 10 | < 10 | 23 | Cc1cn([C@H]2C[C@H](OP(=O)(O)OC[C@H]3O[C@@H](n4cc(C)c(=O)[nH]c4=O)C[C@@H]3OP(=O)(O)OC[C@H]3O[C@@H](n4cc(C)c(N)nc4=O)C[C@@H]3OP(=O)(O)OC[C@H]3O[C@@H](n4cc(C)c(=O)[nH]c4=O)C[C@@H]3OP(=O)(O)OC[C@H]3O[C@@H](n4cc(C)c(N)nc4=O)C[C@@H]3OP(=O)(O)OC[C@H]3O[C@@H](n4cc(C)c(=O)[nH]c4=O)C[C@@H]3OP(=O)(O)OC[C@H]3O[C@@H](c4cn(-c5cccc(CO)c5)nn4)C[C@@H]3OP(=O)(O)OC[C@H]3O[C@@H](n4cc(C)c(=O)[nH]c4=O)C[C@@H]3OP(=O)(O)OC[C@H]3O[C@@H](n4cc(C)c(N)nc4=O)C[C@@H]3OP(=O)(O)OC[C@H]3O[C@@H](n4cc(C)c(=O)[nH]c4=O)C[C@@H]3OP(=O)(O)OC[C@H]3O[C@@H](n4cc(C)c(=O)[nH]c4=O)C[C@@H]3OP(=O)(O)OC[C@H]3O[C@@H](n4cc(C)c(=O)[nH]c4=O)C[C@@H]3OP(=O)(O)OC[C@H]3O[C@@H](n4cc(C)c(=O)[nH]c4=O)C[C@@H]3OP(=O)(O)OC[C@H]3O[C@@H](n4cc(C)c(=O)[nH]c4=O)C[C@@H]3O)[C@@H](COP(=O)(O)O[C@H]3C[C@H](n4cc(C)c(=O)[nH]c4=O)O[C@@H]3CO)O2)c(=O)nc1N
14 | 12 | < 10 | 20 | CCOC(=O)Cn1cc([C@H]2C[C@H](OP(=O)(O)OC[C@H]3O[C@@H](n4cc(C)c(=O)[nH]c4=O)C[C@@H]3OP(=O)(O)OC[C@H]3O[C@@H](n4cc(C)c(N)nc4=O)C[C@@H]3OP(=O)(O)OC[C@H]3O[C@@H](n4cc(C)c(=O)[nH]c4=O)C[C@@H]3OP(=O)(O)OC[C@H]3O[C@@H](n4cc(C)c(=O)[nH]c4=O)C[C@@H]3OP(=O)(O)OC[C@H]3O[C@@H](n4cc(C)c(=O)[nH]c4=O)C[C@@H]3OP(=O)(O)OC[C@H]3O[C@@H](n4cc(C)c(=O)[nH]c4=O)C[C@@H]3OP(=O)(O)OC[C@H]3O[C@@H](n4cc(C)c(=O)[nH]c4=O)C[C@@H]3O)[C@@H](COP(=O)(O)O[C@H]3C[C@H](n4cc(C)c(=O)[nH]c4=O)O[C@@H]3COP(=O)(O)O[C@H]3C[C@H](n4cc(C)c(N)nc4=O)O[C@@H]3COP(=O)(O)O[C@H]3C[C@H](n4cc(C)c(=O)[nH]c4=O)O[C@@H]3COP(=O)(O)O[C@H]3C[C@H](n4cc(C)c(N)nc4=O)O[C@@H]3COP(=O)(O)O[C@H]3C[C@H](n4cc(C)c(=O)[nH]c4=O)O[C@@H]3COP(=O)(O)O[C@H]3C[C@H](n4cc(C)c(N)nc4=O)O[C@@H]3COP(=O)(O)O[C@H]3C[C@H](n4cc(C)c(=O)[nH]c4=O)O[C@@H]3CO)O2)nn1
16 | < 10 | < 10 | 24 | Cc1cn([C@H]2C[C@H](OP(=O)(O)OC[C@H]3O[C@@H](n4cc(C)c(=O)[nH]c4=O)C[C@@H]3OP(=O)(O)OC[C@H]3O[C@@H](n4cc(C)c(N)nc4=O)C[C@@H]3OP(=O)(O)OC[C@H]3O[C@@H](n4cc(C)c(=O)[nH]c4=O)C[C@@H]3OP(=O)(O)OC[C@H]3O[C@@H](n4cc(C)c(N)nc4=O)C[C@@H]3OP(=O)(O)OC[C@H]3O[C@@H](n4cc(C)c(=O)[nH]c4=O)C[C@@H]3OP(=O)(O)OC[C@H]3O[C@@H](c4cn(-c5ccc(CO)cc5)nn4)C[C@@H]3OP(=O)(O)OC[C@H]3O[C@@H](n4cc(C)c(=O)[nH]c4=O)C[C@@H]3OP(=O)(O)OC[C@H]3O[C@@H](n4cc(C)c(N)nc4=O)C[C@@H]3OP(=O)(O)OC[C@H]3O[C@@H](n4cc(C)c(=O)[nH]c4=O)C[C@@H]3OP(=O)(O)OC[C@H]3O[C@@H](n4cc(C)c(=O)[nH]c4=O)C[C@@H]3OP(=O)(O)OC[C@H]3O[C@@H](n4cc(C)c(=O)[nH]c4=O)C[C@@H]3OP(=O)(O)OC[C@H]3O[C@@H](n4cc(C)c(=O)[nH]c4=O)C[C@@H]3OP(=O)(O)OC[C@H]3O[C@@H](n4cc(C)c(=O)[nH]c4=O)C[C@@H]3O)[C@@H](COP(=O)(O)O[C@H]3C[C@H](n4cc(C)c(=O)[nH]c4=O)O[C@@H]3CO)O2)c(=O)nc1N
